pKd: −log10 of the molar value. Activity calls are given as the source filed them. The rule behind the calls is not given here.
Key:
Homo sapiens [1] = organism: Homo sapiens; assay: Ratio of Kd for c-KIT G-quadruplex 5'-biotin-d[T9G3CG3CGCGAG3AG4]-3' (unknown origin) to Kd for human telomeric 5'-biotin-d[T7(T2AG3)4]-3'
Homo sapiens [2] = organism: Homo sapiens; assay: Binding affinity to c-KIT G-quadruplex 5'-FAM-G3CG3CGCGAG3AG4-TAMRA-3' (unknown origin) assessed as melting temperature at 2 uM by FRET assay
How it was run: (§1)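 K+ buffer: 10 mM KCl, 100 mM LiCl, 10 mM cacodylate, pH 7.3. FAM/TAMRA dual-labelled probes were diluted to 400 nM, annealed at 85 °C for 10 min and cooled to room temperature, then mixed with ligand at the stated concentration. FAM was excited at 492 nm and read at 516 nm every 0.5 °C from 25 to 100 °C, with a 30 s hold before each reading. ΔTm was taken against a buffer-only control, in triplicate.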

[3] = Binding affinity to hairpin 5'-biotin-d[T10ATAGCTATAT7ATAGCTATA]-3' (unknown origin) assessed as dissociation constant by surface plasmon resonance assay; design: species or system Homo sapiens
How it was run: (§2)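 Biotinylated DNA was annealed in 20 mM Tris-HCl, 200 mM KCl, pH 7.4, and captured on a streptavidin chip at ~400 RU. Running buffer: 20 mM KH2PO4, 150 mM KCl, 0.005% P20, 0.5 mM EDTA, pH 7.4. Ligand at 10–1000 nM was injected for 120 s in random order, with blank flow-cell subtraction. KD came from a steady-state affinity fit of Req against concentration; "not detected" means no significant binding at 1 µM.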

Homo sapiens [4] = organism: Homo sapiens; assay: Binding affinity to hairpin 5'-FAM-TATAGCTATAT7ATAGCTATA-TAMRA-3' (unknown origin) assessed as melting temperature at 0.5 uM by FRET assay; how it was run: as §1
[5] = Binding affinity to human telomeric 5'-biotin-d[T7(T2AG3)4]-3' assessed as dissociation constant (KD) by surface plasmon resonance assay; how it was run: as §2
[6] = Binding affinity to c-KIT G-quadruplex 5'-biotin-d[T9G3CG3CGCGAG3AG4]-3' (unknown origin) assessed as dissociation constant by surface plasmon resonance assay; design: species or system Homo sapiens; how it was run: as §2
Homo sapiens [7] = organism: Homo sapiens; assay: Binding affinity to human telomeric 5'-FAMd(G3[T2AG3]3)-TAMRA-3' assessed as melting temperature at 1 uM by FRET assay; how it was run: as §1
Homo sapiens [8] = organism: Homo sapiens; assay: Binding affinity to human telomeric 5'-FAMd(G3[T2AG3]3)-TAMRA-3' in Na+ solution assessed as melting temperature at 1 uM by FRET assay
How it was run: (§3)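 Telomeric FRET probe in Na+ buffer: 100 mM NaCl, 10 mM LiCl, 10 mM cacodylate, pH 7.3. Probe was diluted to 400 nM and annealed at 85 °C for 10 min, then cooled to room temperature; ligand was added at the stated concentration. Emission at 516 nm (excitation 492 nm) was read in 0.5 °C steps from 25 to 100 °C, with a 30 s hold per step. ΔTm versus buffer control, triplicate.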

Homo sapiens [9] = organism: Homo sapiens; assay: Binding affinity to human telomeric 5'-FAMd(G3[T2AG3]3)-TAMRA-3' assessed as melting temperature at 2 uM by FRET assay; how it was run: as §1
Homo sapiens [10] = organism: Homo sapiens; assay: Binding affinity to c-KIT G-quadruplex 5'-FAM-G3CG3CGCGAG3AG4-TAMRA-3' (unknown origin) assessed as melting temperature at 1 uM by FRET assay; how it was run: as §1
Homo sapiens [11] = organism: Homo sapiens; assay: Binding affinity to human telomeric 5'-FAMd(G3[T2AG3]3)-TAMRA-3' assessed as melting temperature at 0.5 uM by FRET assay; how it was run: as §1
Homo sapiens [12] = organism: Homo sapiens; assay: Binding affinity to human telomeric 5'-FAMd(G3[T2AG3]3)-TAMRA-3' in Na+ solution assessed as melting temperature at 2 uM by FRET assay; how it was run: as §3
Homo sapiens [13] = organism: Homo sapiens; assay: Binding affinity to human telomeric 5'-FAMd(G3[T2AG3]3)-TAMRA-3' in Na+ solution assessed as melting temperature at 0.5 uM by FRET assay; how it was run: as §3
Homo sapiens [14] = organism: Homo sapiens; assay: Binding affinity to c-KIT G-quadruplex 5'-FAM-G3CG3CGCGAG3AG4-TAMRA-3' (unknown origin) assessed as melting temperature at 0.5 uM by FRET assay; how it was run: as §1
Homo sapiens [15] = organism: Homo sapiens; assay: Binding affinity to hairpin 5'-FAM-TATAGCTATAT7ATAGCTATA-TAMRA-3' (unknown origin) assessed as melting temperature at 1 uM by FRET assay; how it was run: as §1
Homo sapiens [16] = organism: Homo sapiens; assay: Binding affinity to hairpin 5'-biotin-d[T10ATAGCTATAT7ATAGCTATA]-3' (unknown origin) assessed as melting temperature at 1 uM by surface plasmon resonance assay; how it was run: as §2
Homo sapiens [17] = organism: Homo sapiens; assay: Displacement of thiazole orange from human telomeric 5'-AG3(T2AG3)3-3' (unknown origin) in Na+ solution assessed as reduction of fluorescence by G4-FID assay
How it was run: (§4)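 Done at 20 °C in 10 mM sodium cacodylate pH 7.3 with 100 mM KCl; 22AG was also run with 100 mM NaCl. 0.25 µM prefolded DNA carried thiazole orange: 0.50 µM for 22AG and c-KIT, 0.75 µM for ds26. Ligand was titrated from 0.2 to 10 equivalents, with 3 min equilibration per step. Displacement = 100 − (FA/FA0 × 100), from emission area 510–750 nm (excitation 501 nm). DC50 was taken as 50% displacement; otherwise the displacement at 2.5 µM ligand is given.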

Homo sapiens [18] = organism: Homo sapiens; assay: Displacement of thiazole orange from 5'-CA2TCG2ATCGA2T2CGATC2GAT2G-3' (unknown origin) assessed as reduction of fluorescence at 2.5 uM by G4-FID assay; how it was run: as §4
Homo sapiens [19] = organism: Homo sapiens; assay: Displacement of thiazole orange from c-KIT G-quadruplex 5'-G3CG3CGCGAG3AG4-3' (unknown origin) assessed as reduction of fluorescence by G4-FID assay; how it was run: as §4
Homo sapiens [20] = organism: Homo sapiens; assay: Binding affinity to c-KIT G-quadruplex 5'-G3CG3CGCGAG3AG4-3' (unknown origin) by circular dichroism spectroscopy
Homo sapiens [21] = organism: Homo sapiens; assay: Displacement of thiazole orange from human telomeric 5'-AG3(T2AG3)3-3' (unknown origin) in K+ solution assessed as reduction of fluorescence by G4-FID assay; how it was run: as §4
Homo sapiens [22] = organism: Homo sapiens; assay: Binding affinity to human telomeric 5'-AG3(T2AG3)3-3' by circular dichroism spectroscopy
How it was run: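 DNA at 2 µM final in 10 mM Tris-HCl, 100 mM KCl, pH 7.4 was annealed at 95 °C for 10 min and slowly cooled. Ligand was then added at several final concentrations. Spectra were recorded from 220 to 320 nm in a 5 mm cell at 25 °C, averaged over five scans and buffer-corrected, to assess whether the G-quadruplex fold was retained.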

Homo sapiens [23] = organism: Homo sapiens; assay: Displacement of thiazole orange from human telomeric 5'-AG3(T2AG3)3-3' (unknown origin) assessed as reduction of fluorescence at 2.5 uM by G4-FID assay; how it was run: as §4

Row | SMILES | Ratio (Homo sapiens [1]) | ΔTm (Homo sapiens [2]) [°C] | pKd [3] | ΔTm (Homo sapiens [4]) [°C] | pKd [5] | pKd [6] | ΔTm (Homo sapiens [7]) [°C] | ΔTm (Homo sapiens [8]) [°C] | ΔTm (Homo sapiens [9]) [°C] | ΔTm (Homo sapiens [10]) [°C] | ΔTm (Homo sapiens [11]) [°C] | ΔTm (Homo sapiens [12]) [°C] | ΔTm (Homo sapiens [13]) [°C] | ΔTm (Homo sapiens [14]) [°C] | ΔTm (Homo sapiens [15]) [°C] | inhibition (Homo sapiens [16]) | further results
1 | NCCCn1cc(-c2ccc3ccc4ccc(-c5cn(CCCN)nn5)nc4c3n2)nn1 | 2 | 13.9 | 6.04 | 1.1 | 7.12 | 7.35 | 13.3 | 8.4 | 16.1 | 11.8 | 10.3 | 11.9 | 5.1 | 9.8 | 1.2 | – | –
2 | CC(C)/N=C(/NCCCn1cc(-c2ccc3ccc4ccc(-c5cn(CCCN/C(=N\C(C)C)NC(C)C)nn5)nc4c3n2)nn1)NC(C)C | 13 | 14.6 | – | 0.7 | 6.36 | 7.48 | 9.5 | 4.3 | 14.5 | 12 | 3.2 | 8.8 | 2.8 | 8.3 | 1.3 | inactive | –
3 | NCCCCn1cc(-c2ccc3ccc4ccc(-c5cn(CCCCN)nn5)nc4c3n2)nn1 | 2 | 15.2 | 5.97 | 1 | 6.94 | 7.30 | 12.9 | – | 15.8 | 13.6 | 10.1 | – | – | 11.1 | 1.3 | – | –
4 | CC(C)/N=C(/NCCn1cc(-c2ccc3ccc4ccc(-c5cn(CCN/C(=N\C(C)C)NC(C)C)nn5)nc4c3n2)nn1)NC(C)C | 13 | 12.5 | – | 0.7 | 6.25 | 7.40 | 9.7 | – | 13.6 | 10.4 | 4.2 | – | – | 7.4 | 1.1 | inactive | –
5 | N=C(N)NCCCn1cc(-c2ccc3ccc4ccc(-c5cn(CCCNC(=N)N)nn5)nc4c3n2)nn1 | 2 | 18.4 | 5.97 | 1.6 | 7.24 | 7.55 | 18 | 11.4 | 22 | 16.1 | 12.2 | 16.4 | 6.6 | 11.4 | 2.8 | – | Q50 (Homo sapiens [17]): > 2.5 µM; inhibition (Homo sapiens [18]): 21%; Q50 (Homo sapiens [19]): 0.25 µM; Activity (Homo sapiens [20]): Active; Q50 (Homo sapiens [21]): 0.94 µM; Activity (Homo sapiens [22]): Active; inhibition (Homo sapiens [23]): 47%
6 | CC(C)/N=C(/NCCCCn1cc(-c2ccc3ccc4ccc(-c5cn(CCCCN/C(=N\C(C)C)NC(C)C)nn5)nc4c3n2)nn1)NC(C)C | 2 | 15.9 | – | 0.8 | 6.75 | 7.46 | 15.1 | – | 18.1 | 13.9 | 5.1 | – | – | 10.3 | 1.3 | inactive | –
7 | N=C(N)NCCCCn1cc(-c2ccc3ccc4ccc(-c5cn(CCCCNC(=N)N)nn5)nc4c3n2)nn1 | 2 | 18.5 | 5.99 | 1.7 | 7.21 | 7.54 | 17.3 | – | 21.8 | 16.8 | 12.2 | – | – | 13.8 | 3.7 | – | –
8 | C[n+]1ccc(-c2c3nc(c(-c4cc[n+](C)cc4)c4ccc([nH]4)c(-c4cc[n+](C)cc4)c4ccc([nH]4)c(-c4cc[n+](C)cc4)c4nc2C=C4)C=C3)cc1 | – | – | – | 9.3 | – | – | 23.1 | – | > 35 | > 25 | 19.7 | – | – | > 25 | 14.8 | – | –
9 | N=C(N)NCCn1cc(-c2ccc3ccc4ccc(-c5cn(CCNC(=N)N)nn5)nc4c3n2)nn1 | 2 | 16.4 | 5.95 | 1.2 | 7.12 | 7.30 | 15 | – | 18.9 | 13.9 | 11 | – | – | 11 | 2.5 | – | –
10 | NCCn1cc(-c2ccc3ccc4ccc(-c5cn(CCN)nn5)nc4c3n2)nn1 | 2 | 6.2 | 5.93 | 0.4 | 6.86 | 7.33 | 5.5 | – | 6.8 | 4.9 | 4.4 | – | – | 3.7 | 0.6 | – | –

From ChEMBL document CHEMBL3108761, “Phenanthroline-2,9-bistriazoles as selective G-quadruplex ligands” (Eur J Med Chem, 2014)
